# According to paper PMC7668563 (International journal of molecular biology (Edmond, Okla.), 2020):
# Key:
# [1] = molecular target: T1, apo-human transferrin (apo-hTf) (Homo sapiens, UniProt P02787); assay: UV-Vis absorbance titration of apo-hTf; type: binding
# [2] = molecular target: T1, apo-human transferrin (apo-hTf); assay: Fluorescence quenching of apo-hTf; type: binding; settings: for biomolecular quenching rate constant kq: kq=Ksv/τ0; for Stern-Volmer quenching constant Ksv / number of binding sites n: pH 7.4; for quenching association constant Ka: pH 7.4, modified Stern-Volmer
# How it was run: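 Intrinsic fluorescence of apo-hTf in Tris-HCl pH 7.4 was titrated with test compound (Tris-HCl/2% DMSO). Conditions: excitation 280 nm, emission 290–500 nm, slits 10/5 nm, 1.0 cm quartz cell, at 296, 303, 310 and 317 K, triplicate titrations. Intensities were corrected for inner filter effect using absorbances at excitation and emission wavelengths. Ksv came from Stern-Volmer plots of F0/F vs [Q]; kq = Ksv/τ0 (τ0 ~1.0×10−8); Ka and n came from the modified Stern-Volmer equation.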
# [3] = molecular target: T1, apo-human transferrin (apo-hTf); assay: Thermodynamic parameters of apo-hTf complex formation; type: binding
# How it was run: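 Ksv values were obtained from apo-hTf fluorescence quenching at pH 7.4 at 296, 303, 310 and 317 K. ΔH°, ΔS° and ΔG° were derived from linear regression of ln(Ksv) vs 1/T (Van't Hoff equation).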
# [4] = molecular target: T1, apo-human transferrin (apo-hTf); assay: Fluorescence resonance energy transfer; type: binding
# How it was run: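 Emission spectrum of 1.0×10−5 mol L−1 apo-hTf and absorption spectrum of 1.0×10−5 mol L−1 test compound were recorded in 20 mM Tris-HCl pH 7.4 at room temperature, 260–450 nm, and their spectral overlap determined. E was calculated from apo-hTf fluorescence without and with equimolar test compound. R0 and donor–acceptor distance r came from Förster equations.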
# [5] = molecular target: T1, apo-human transferrin (apo-hTf); assay: Far-UV circular dichroism titration of apo-hTf, secondary structure content
# How it was run: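 Apo-hTf (4.0×10−7 mol L−1) in 2 mM Tris-HCl pH 7.4 was titrated with a 1.0×10−3 mol L−1 stock of test compound in Tris-HCl/2% DMSO, to final 0–2.4×10−6 mol L−1. Far-UV CD was recorded from 190–250 nm under nitrogen in a 1.0 cm cell: six scans at 100 nm/min. Baseline was buffer ± DMSO at room temperature. α-Helix was derived from MRE at 208 nm; β-sheet and random coil by the CD-RRG method.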
# [6] = test system: human breast adenocarcinoma cell line, MCF-7; settings: read-out: IC50 (±SD), MCF-7, ref 19; cited from earlier work
# [7] = test system: human colorectal adenocarcinoma cell line, HT-29; settings: read-out: IC50 (±SD), HT-29, ref 19; cited from earlier work
# T1 sequence (P02787 20-698): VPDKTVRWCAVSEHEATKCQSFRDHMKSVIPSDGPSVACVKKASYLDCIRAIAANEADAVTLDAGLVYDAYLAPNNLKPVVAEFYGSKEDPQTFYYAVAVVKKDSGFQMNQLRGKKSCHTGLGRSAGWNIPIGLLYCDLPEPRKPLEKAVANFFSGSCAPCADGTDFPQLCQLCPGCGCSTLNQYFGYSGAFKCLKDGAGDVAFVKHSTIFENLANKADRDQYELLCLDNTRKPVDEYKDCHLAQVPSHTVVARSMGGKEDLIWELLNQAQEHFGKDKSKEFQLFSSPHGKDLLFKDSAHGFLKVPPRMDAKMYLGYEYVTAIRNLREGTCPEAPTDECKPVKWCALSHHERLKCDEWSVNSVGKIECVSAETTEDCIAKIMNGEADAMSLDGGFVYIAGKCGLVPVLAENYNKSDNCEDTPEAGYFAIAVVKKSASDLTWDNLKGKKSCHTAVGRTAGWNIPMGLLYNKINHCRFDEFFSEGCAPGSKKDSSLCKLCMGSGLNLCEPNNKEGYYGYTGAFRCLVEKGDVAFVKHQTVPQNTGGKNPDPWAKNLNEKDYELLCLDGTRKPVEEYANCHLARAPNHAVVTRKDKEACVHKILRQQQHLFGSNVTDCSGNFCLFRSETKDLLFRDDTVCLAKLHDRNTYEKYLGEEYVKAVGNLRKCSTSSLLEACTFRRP
smiles,measurement,setting,value
C1CCCC1.C1CCCC1.[Cl][W][Cl] [Cp2WCl2],Ka at 280 nm,[1]; absorbance at 280 nm,2930 M⁻¹
same,Ka at 361 nm,[1]; absorbance at 361 nm,2980 M⁻¹
same,"Association constants, Ka, 280 nm","[1]; absorbance of apo-hTf at 280 nm, pH 7.4",2.93 10^3 M^−1
same,"Association constants, Ka, 361 nm","[1]; absorbance of apo-hTf at 361 nm, pH 7.4",2.98 10^3 M^−1
same,biomolecular quenching rate constant kq,[2]; 296 K,1.61e+11 M⁻¹ s⁻¹
same,Stern-Volmer quenching constant Ksv,[2]; 296 K,1610 M⁻¹
same,number of binding sites n,[2]; 296 K,1.16
same,quenching association constant Ka,[2]; 296 K,7800 M⁻¹
same,biomolecular quenching rate constant kq,[2]; 303 K,1.76e+11 M⁻¹ s⁻¹
same,Stern-Volmer quenching constant Ksv,[2]; 303 K,1760 M⁻¹
same,number of binding sites n,[2]; 303 K,1.13
same,quenching association constant Ka,[2]; 303 K,6000 M⁻¹
same,biomolecular quenching rate constant kq,[2]; 310 K,1.89e+11 M⁻¹ s⁻¹
same,Stern-Volmer quenching constant Ksv,[2]; 310 K,1890 M⁻¹
same,number of binding sites n,[2]; 310 K,1.08
same,quenching association constant Ka,[2]; 310 K,4200 M⁻¹
same,biomolecular quenching rate constant kq,[2]; 317 K,2.09e+11 M⁻¹ s⁻¹
same,Stern-Volmer quenching constant Ksv,[2]; 317 K,2090 M⁻¹
same,number of binding sites n,[2]; 317 K,1.04
same,quenching association constant Ka,[2]; 317 K,3200 M⁻¹
same,∆G°,[3]; 296 K,-4.343 kcal/mol
same,∆G°,[3]; 303 K,-4.498 kcal/mol
same,∆G°,[3]; 310 K,-4.653 kcal/mol
same,∆G°,[3]; 317 K,-4.809 kcal/mol
same,∆H°,"[3]; pH 7.4, from Ksv at 296-317 K",2.24 kcal/mol
same,∆S°,"[3]; pH 7.4, from Ksv at 296-317 K",93.12 J/mol K
same,Förster critical energy transfer distance R0,"[4]; k^2=2/3, n=1.336, ØD=0.118",4.53 nm
same,binding distance r (donor-acceptor),"[4]; k^2=2/3, n=1.336, ØD=0.118",6.05 nm
same,efficiency of energy transfer E,"[4]; room temperature, 1.0×10^−5 mol L^−1 each",0.15
same,other secondary structure content of apo-hTf,[5]; compound concentration 0.4 (M),18.3%
same,random coil content of apo-hTf,[5]; compound concentration 0.4 (M),33.7%
same,α-helix content of apo-hTf,[5]; compound concentration 0.4 (M),29.8%
same,β-sheet content of apo-hTf,[5]; compound concentration 0.4 (M),18.2%
same,other secondary structure content of apo-hTf,[5]; compound concentration 0.8 (M),18.4%
same,random coil content of apo-hTf,[5]; compound concentration 0.8 (M),33.8%
same,α-helix content of apo-hTf,[5]; compound concentration 0.8 (M),29.5%
same,β-sheet content of apo-hTf,[5]; compound concentration 0.8 (M),18.3%
same,other secondary structure content of apo-hTf,[5]; compound concentration 1.2 (M),18.6%
same,random coil content of apo-hTf,[5]; compound concentration 1.2 (M),33.9%
same,α-helix content of apo-hTf,[5]; compound concentration 1.2 (M),29.1%
same,β-sheet content of apo-hTf,[5]; compound concentration 1.2 (M),18.4%
same,other secondary structure content of apo-hTf,[5]; compound concentration 1.6 (M),19.1%
same,random coil content of apo-hTf,[5]; compound concentration 1.6 (M),34.1%
same,α-helix content of apo-hTf,[5]; compound concentration 1.6 (M),28.3%
same,β-sheet content of apo-hTf,[5]; compound concentration 1.6 (M),18.5%
same,other secondary structure content of apo-hTf,[5]; compound concentration 2 (M),19.2%
same,random coil content of apo-hTf,[5]; compound concentration 2 (M),34.3%
same,α-helix content of apo-hTf,[5]; compound concentration 2 (M),27.9%
same,β-sheet content of apo-hTf,[5]; compound concentration 2 (M),18.6%
same,other secondary structure content of apo-hTf,[5]; compound concentration 2.4 (M),19.4%
same,random coil content of apo-hTf,[5]; compound concentration 2.4 (M),34.4%
same,α-helix content of apo-hTf,[5]; compound concentration 2.4 (M),27.5%
same,β-sheet content of apo-hTf,[5]; compound concentration 2.4 (M),18.7%
same,IC50,[6],630 µM
same,IC50,[7],1000 µM
